These results are taken from ChEMBL document CHEMBL3244322, “5-O-Alkylated derivatives of 5-hydroxy-2'-deoxyuridine as potential antiviral agents. Anti-herpes activity of 5-propynyloxy-2'-deoxyuridine” (J Med Chem, 1978).

Structures are written as SMILES. ≈ marks a conversion by molar mass, not a printed value. Calls of active or inactive are those of the source. The calls are words filed in the database; no cut-off is given here.

In data set [1] the test system is Human alphaherpesvirus 1. As to the kind of experiment: Antiviral activity against Herpes simplex virus 1 KOS infected in human skin fibroblasts primed with interferon and superinduced with cyclohexamide and actinomycin D assessed as inhibition of virus-induced cytopathogenicity. Type of data set: functional. The conditions noted are these: Human alphaherpesvirus 1, KOS.

Data set [2] relates to Human alphaherpesvirus 1. As to the kind of experiment: Antiviral activity against Herpes simplex virus 1 KOS infected in primary rabbit kidney cells assessed as inhibition of virus-induced cytopathogenicity. The settings on record: Human alphaherpesvirus 1, KOS. It counts as functional.
In data set [3] the test system is Vesicular stomatitis virus. Briefly: Antiviral activity against Vesicular stomatitis virus infected in human skin fibroblasts primed with interferon and superinduced with cyclohexamide and actinomycin D assessed as inhibition of virus-induced cytopathogenicity. Type of data set: functional, organism-based.
Data set [4] relates to Vesicular stomatitis virus. Briefly: Antiviral activity against Vesicular stomatitis virus infected in primary rabbit kidney cells assessed as inhibition of virus-induced cytopathogenicity. It counts as functional, organism-based.
Data set [5] in a line: Cytotoxicity against mouse L cells assessed as suppression of replication at 10^-3 M. Type of data set: cell-based. The conditions noted are these: l929, 1000 µM.
A short description of data set [6]: Ratio of I50 for DNA synthesis in primary rabbit kidney cells by [3H]-dT incorporation assay to MIC50 for Herpes simplex virus 1 KOS. In a few lines: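 DNA synthesis in uninfected PRK cells measured by [3H]-dT incorporation. The concentration giving 50% reduction is set against the concentration giving 50% reduction in herpes virus cytopathogenicity.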
A short description of data set [7]: Cytotoxicity against mouse L cells assessed as suppression of replication. It counts as cell-based. The conditions noted are these: l929.

On to `Nc1ncnc2c1ncn2[C@@H]1O[C@H](CO)[C@@H](O)[C@@H]1O` [VIDARABINE], for which the MIC with Human alphaherpesvirus 1 [1] came out at 3.5 µM (≈ 0.935 µg/mL); in the data set on Human alphaherpesvirus 1 [2], 14 µM (≈ 3.74 µg/mL).
With `C=CCOc1cn([C@@H]2O[C@H](CO)[C@@H](O)[C@H]2O)c(=O)[nH]c1=O`, the inhibition entry in data set [3] and in data set [4] was “inactive” throughout. Besides, the MIC with Human alphaherpesvirus 1 [1] and with Human alphaherpesvirus 1 [2] was greater than 600 µM throughout.
With `O=c1[nH]c(=O)n([C@@H]2O[C@H](CO)[C@@H](O)[C@H]2O)cc1OCc1ccc([N+](=O)[O-])cc1`, the inhibition result in data set [3] and in data set [4] was “inactive” throughout. In addition, the MIC in the data set with Human alphaherpesvirus 1 [1] and with Human alphaherpesvirus 1 [2] was greater than 600 µM each time.
With `O=C(O)COc1cn([C@H]2C[C@H](O)[C@@H](CO)O2)c(=O)[nH]c1=O`, the inhibition entry in data set [3] and in data set [4] was “inactive” each time. Moreover, the MIC in the data set with Human alphaherpesvirus 1 [2] is greater than 600 µM.
For the compound `C=CCOc1cn([C@H]2C[C@H](O)[C@@H](CO)O2)c(=O)[nH]c1=O`, the inhibition result in data set [3] and in data set [4] was “inactive” in each case. Further, the MIC in the data set on Human alphaherpesvirus 1 [1] was determined as 140 µM (≈ 39.8 µg/mL); in the data set with Human alphaherpesvirus 1 [2], 14 µM (≈ 3.98 µg/mL).
Regarding `O=c1[nH]c(=O)n([C@H]2C[C@H](O)[C@@H](CO)O2)cc1OCc1ccc([N+](=O)[O-])cc1`, the inhibition result in data set [3] and in data set [4] was “inactive” throughout. Further, the MIC is greater than 520 µM in the data set with Human alphaherpesvirus 1 [1] and greater than 260 µM in the data set on Human alphaherpesvirus 1 [2].
On to `NC(=O)COc1cn([C@H]2C[C@H](O)[C@@H](CO)O2)c(=O)[nH]c1=O`, for which the inhibition entry in data set [3] and in data set [4] was “inactive” each time. The MIC in the data set on Human alphaherpesvirus 1 [1] was 260 µM (≈ 78.3 µg/mL); with Human alphaherpesvirus 1 [2] it was 140 µM (≈ 42.2 µg/mL).
With `C#CCOc1cn([C@H]2C[C@H](O)[C@@H](CO)O2)c(=O)[nH]c1=O`, the inhibition result in data set [3] and in data set [4] was “inactive” throughout. Further, the MIC in the data set on Human alphaherpesvirus 1 [1] amounted to 3.5 µM (≈ 0.988 µg/mL); with Human alphaherpesvirus 1 [2], 2.6 µM (≈ 0.734 µg/mL). Further, the Activity entry in data set [5] is “Non-toxic”. In data set [6], the Ratio stood at 150.
For the compound `O=c1[nH]c(=O)n([C@H]2C[C@H](O)[C@@H](CO)O2)cc1OCc1ccccc1`, the inhibition result in data set [3] and in data set [4] was “inactive” throughout. Also, the MIC in the data set with Human alphaherpesvirus 1 [1] was greater than 450 µM; in the data set on Human alphaherpesvirus 1 [2], greater than 120 µM.
On to `O=c1[nH]c(=O)n([C@H]2C[C@H](O)[C@@H](CO)O2)cc1O`, for which the MIC with Human alphaherpesvirus 1 [1] amounted to 3.5 µM (≈ 0.855 µg/mL); in the data set with Human alphaherpesvirus 1 [2] it was 16 µM (≈ 3.91 µg/mL).
For `O=c1[nH]c(=O)n([C@@H]2O[C@H](CO)[C@@H](O)[C@H]2O)cc1OCc1ccccc1`, the inhibition entry in data set [3] and in data set [4] was “inactive” throughout. Further, the MIC with Human alphaherpesvirus 1 [1] and in the data set with Human alphaherpesvirus 1 [2] was greater than 600 µM each time.
With `Cc1ccc(COc2cn([C@@H]3O[C@H](CO)[C@@H](O)[C@H]3O)c(=O)[nH]c2=O)cc1`, the inhibition entry in data set [3] and in data set [4] was “inactive” throughout. Also, the MIC in the data set with Human alphaherpesvirus 1 [1] and in the data set with Human alphaherpesvirus 1 [2] was greater than 600 µM each time.
With `O=c1[nH]c(=O)n([C@H]2C[C@H](O)[C@@H](CO)O2)cc1I` [IDOXURIDINE], the Activity result in data set [7] was “Toxic”. The MIC in the data set with Human alphaherpesvirus 1 [1] was found to be 0.35 µM (≈ 0.124 µg/mL); in the data set with Human alphaherpesvirus 1 [2], 1.4 µM (≈ 0.496 µg/mL).
For `NC(=O)COc1cn([C@@H]2O[C@H](CO)[C@@H](O)[C@H]2O)c(=O)[nH]c1=O`, the inhibition entry in data set [3] and in data set [4] was “inactive” each time. Moreover, the MIC in the data set with Human alphaherpesvirus 1 [1] and in the data set with Human alphaherpesvirus 1 [2] was greater than 600 µM in each case.
